Values after ≈ are worked out from the molar mass of the structure shown. Active and inactive are the calls of the source. No cut-off for these calls is given here.
Experiments:
[1] = Toxicity in Homo sapiens (human) RBCs assessed as hemolytic activity at 100 uM; format: cell-based; conditions: erythrocyte
[2] = Toxicity in Homo sapiens (human) RBCs assessed as hemolytic activity; format: cell-based; conditions: erythrocyte
[3] = test system: Penicillium digitatum; assay: Antimicrobial activity against Penicillium digitatum PHI-26 assessed as inhibition of orange postharvest decay progression progression at 2 uM pre-incubated with fungus for 16 hr measured 7 days post fungal inoculation by orange fruit decay assay; format: functional
Procedure, shortened: (§1)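 Orange fruit inoculation (Navelina, Navelate or Lanelate). Each fruit was wounded about 3 mm deep at four equatorial sites. 5 µL of inoculum (10^4 conidia mL-1 with peptide in water, preincubated 16 h at room temperature) went into each wound. Peptide was tested at 32 µM, from 4 to 64 µM, or from 1 to 4 µM. Fruit was held at 20 °C and 90% RH. Infected wounds were scored at 3, 5 and 7 dpi. Three replicas of five fruits each; Tukey mean separation.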

[4] = test system: Penicillium digitatum; assay: Antimicrobial activity against Penicillium digitatum PHI-26 assessed as inhibition of orange postharvest decay progression progression at 4 uM pre-incubated with fungus for 16 hr measured 7 days post fungal inoculation by orange fruit decay assay; format: functional, organism-based; procedure, shortened: as §1
[5] = test system: Penicillium digitatum; assay: Fungicidal activity against Penicillium digitatum PHI-26 conidia assessed as reduction in conidia viability at 4 uM incubated for 16 hr by colony count assay relative to untreated control; format: functional
Procedure, shortened: (§2)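 P. digitatum conidia (10^4 mL-1) were incubated with peptide (for example 4, 16 or 64 µM) in sterile distilled water for 16 h at room temperature, in triplicate. Samples were then serially diluted and spread on peptide-free PDA to count CFU. Results are given as mean CFU mL-1 ± SD compared with a no-peptide control.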

[6] = test system: Penicillium digitatum; assay: Fungicidal activity against Penicillium digitatum PHI-26 conidia assessed as inhibition of conidia viability incubated for 16 hr by colony count assay; format: functional, organism-based; procedure, shortened: as §2
[7] = test system: Penicillium digitatum; assay: Antimicrobial activity against Penicillium digitatum PHI-26 assessed as inhibition of orange postharvest decay progression at 32 uM pre-incubated with fungal conidia for 16 hr by orange fruit decay assay; format: functional, organism-based; procedure, shortened: as §1
[8] = test system: Escherichia coli; assay: Antimicrobial activity against Escherichia coli DH5[alpha] assessed as microbial growth inhibition after 4 days by microtiter plate assay; format: functional; conditions: 96 h
Procedure, shortened: (§3)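 Microtiter dose–response assay, as previously described. Peptide stocks were 1 mM in 5 mM MOPS pH 7. P. digitatum conidia came from 7–10-day PDA cultures grown at 24 °C and were counted with a hematocytometer. Yeast (YPD, 30 °C) and E. coli (LB, 37 °C) were grown to stationary phase and diluted. Growth was read as OD492 in triplicate. MIC: lowest concentration with no growth after 4 days in all independent experiments, each repeated at least three times.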

[9] = test system: Saccharomyces cerevisiae; assay: Antimicrobial activity against Saccharomyces cerevisiae FY1679 assessed as microbial growth inhibition after 4 days by microtiter plate assay; format: functional; conditions: FY1679, 96 h; procedure, shortened: as §3
[10] = test system: Penicillium digitatum; assay: Antimicrobial activity against Penicillium digitatum PHI-26 assessed as microbial growth inhibition after 4 days by microtiter plate assay; format: functional; procedure, shortened: as §3
[11] = test system: Penicillium digitatum; assay: Antimicrobial activity against Penicillium digitatum PHI-26 assessed as inhibition of orange postharvest decay progression progression at 32 uM measured 7 days post fungal inoculation by orange fruit decay assay; format: functional, organism-based
Procedure, shortened: (§4)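 Navelina sweet oranges were wounded about 3 mm deep at four equatorial sites. Each wound received 5 µL of 10^4 conidia mL-1 of PHI-26 mixed with peptide in water, inoculated either at once or after 16 h at room temperature. There were three replicas of five fruits, held at 20 °C and 90% RH. Infected wounds were scored at 3, 5 and 7 dpi as mean % ± SD, with Tukey separation.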

[12] = test system: Penicillium digitatum; assay: Antimicrobial activity against Penicillium digitatum PHI-26 assessed as inhibition of orange postharvest decay progression at 32 uM by orange fruit decay assay; format: functional, organism-based; procedure, shortened: as §4

| Molecule | Activity [1] | Activity [2] | inhibition at 2 µM [3] [%] | inhibition [4] | fold change (FC) [5] | inhibition [6] | inhibition [7] | MIC [8] [µM] | MIC [9] [µM] | MIC ([10]; PHI-26, 96 h) [µM] | MIC [10] | inhibition [5] | inhibition [11] | inhibition [12] |
| --- | --- | --- | --- | --- | --- | --- | --- | --- | --- | --- | --- | --- | --- | --- |
| CC(=O)N[C@@H](Cc1cnc[nH]1)C(=O)N[C@@H](CCCNC(=N)N)C(=O)N[C@@H](CCCCN)C(=O)N[C@@H](CCCCN)C(=O)N[C@@H](Cc1c[nH]c2ccccc12)C(=O)N[C@@H](Cc1ccccc1)C(=O)N[C@@H](Cc1c[nH]c2ccccc12)C(N)=O | Non-toxic | Non-toxic | > 50 | Active | 2 | Active | Active | 16 (≈ 18.1 µg/mL) | 16 (≈ 18.1 µg/mL) | 4 (≈ 4.51 µg/mL) | – | – | – | – |
| CC(=O)N[C@@H](CCCNC(=N)N)C(=O)N[C@@H](CCCNC(=N)N)C(=O)N[C@@H](CCCCN)C(=O)N[C@@H](CCCCN)C(=O)N[C@@H](Cc1c[nH]c2ccccc12)C(=O)N[C@@H](Cc1ccccc1)C(=O)N[C@@H](Cc1c[nH]c2ccccc12)C(N)=O | Non-toxic | Non-toxic | – | Active | 2 | Active | Active | 8 (≈ 9.18 µg/mL) | 16 (≈ 18.4 µg/mL) | 4 (≈ 4.59 µg/mL) | – | – | – | – |
| CC(=O)N[C@H](CCCNC(=N)N)C(=O)N[C@H](CCCNC(=N)N)C(=O)N[C@H](CCCCN)C(=O)N[C@H](CCCCN)C(=O)N[C@H](Cc1c[nH]c2ccccc12)C(=O)N[C@H](Cc1ccccc1)C(=O)N[C@H](Cc1c[nH]c2ccccc12)C(N)=O | – | – | – | – | – | – | – | – | – | – | Active | – | – | – |
| CC(=O)N[C@H](Cc1cnc[nH]1)C(=O)N[C@H](CCCNC(=N)N)C(=O)N[C@H](CCCCN)C(=O)N[C@H](CCCCN)C(=O)N[C@H](Cc1c[nH]c2ccccc12)C(=O)N[C@H](Cc1ccccc1)C(=O)N[C@H](Cc1c[nH]c2ccccc12)C(N)=O | – | – | – | – | – | – | – | – | – | – | Active | – | – | – |
| CC[C@H](C)[C@H](NC(C)=O)C(=O)N[C@@H](CC(C)C)C(=O)N1CCC[C@H]1C(=O)N[C@@H](Cc1c[nH]c2ccccc12)C(=O)N[C@@H](CCCCN)C(=O)N[C@@H](Cc1c[nH]c2ccccc12)C(=O)N1CCC[C@H]1C(=O)N[C@@H](Cc1c[nH]c2ccccc12)C(=O)N[C@@H](Cc1c[nH]c2ccccc12)C(=O)N1CCC[C@H]1C(=O)N[C@@H](Cc1c[nH]c2ccccc12)C(=O)N[C@@H](CCCNC(=N)N)C(=O)N[C@@H](CCCNC(=N)N)C(N)=O [Indolicidin] | – | – | – | Active | – | Active | – | – | – | – | – | Active | – | – |
| CC[C@H](C)[C@H](NC(=O)[C@H](CCCCN)NC(=O)[C@H](CCCCN)NC(=O)[C@H](Cc1ccccc1)NC(=O)[C@H](CC(C)C)NC(=O)[C@H](CCCCN)NC(=O)[C@@H](N)CCCCN)C(=O)N[C@@H](CC(C)C)C(=O)N[C@@H](CCCCN)C(=O)N[C@@H](Cc1ccccc1)C(=O)N[C@@H](CC(C)C)C(N)=O [KKLFKKILKFL-NH2] | – | Toxic | – | – | – | Active | – | 4 (≈ 5.62 µg/mL) | 16 (≈ 22.5 µg/mL) | 4 (≈ 5.62 µg/mL) | – | Active | – | – |
| CC[C@H](C)[C@H](NC(=O)[C@H](CCCCN)NC(=O)[C@H](CCCCN)NC(=O)[C@H](Cc1ccccc1)NC(=O)[C@H](CC(C)C)NC(=O)[C@H](CCCCN)NC(=O)[C@@H](N)CCCCN)C(=O)N[C@@H](CC(C)C)C(=O)N[C@@H](CCCCN)C(=O)N[C@H](C(=O)N[C@@H](CC(C)C)C(N)=O)C(C)C [KKLFKKILKVL-NH2] | – | Toxic | – | – | – | Active | – | 4 (≈ 5.43 µg/mL) | 16 (≈ 21.7 µg/mL) | 4 (≈ 5.43 µg/mL) | – | Active | – | – |
| CC[C@H](C)[C@H](NC(=O)CN)C(=O)NCC(=O)N[C@@H](C)C(=O)N[C@H](C(=O)N[C@@H](CC(C)C)C(=O)N[C@@H](CCCCN)C(=O)N[C@H](C(=O)N[C@@H](CC(C)C)C(=O)N[C@H](C(=O)N[C@H](C(=O)NCC(=O)N[C@@H](CC(C)C)C(=O)N1CCC[C@H]1C(=O)N[C@@H](C)C(=O)N[C@@H](CC(C)C)C(=O)N[C@H](C(=O)N[C@@H](CO)C(=O)N[C@@H](Cc1c[nH]c2ccccc12)C(=O)N[C@H](C(=O)N[C@@H](CCCCN)C(=O)N[C@@H](CCCNC(=N)N)C(=O)N[C@@H](CCCCN)C(=O)N[C@@H](CCCNC(=N)N)C(=O)N[C@@H](CCC(N)=O)C(=O)N[C@@H](CCC(N)=O)C(N)=O)[C@@H](C)CC)[C@@H](C)CC)[C@@H](C)O)[C@@H](C)O)C(C)C)C(C)C [MELITTIN] | – | Toxic | – | inactive | – | inactive | inactive | – | 16 (≈ 45.5 µg/mL) | 2 (≈ 5.69 µg/mL) | – | inactive | Active | inactive |
| Ac-RFWWFRRR-NH2 | Non-toxic | – | – | Active | 2 | Active | Active | 8 | 32 | 4 | – | – | – | Active |
| Ac-RKKWFW-NH2 | Non-toxic | Non-toxic | – | – | 2 | Active | Active | 32 | 32 | 4 | – | – | – | – |

— ChEMBL document CHEMBL3046112, “Comparative study of antimicrobial peptides to control citrus postharvest decay caused by Penicillium digitatum” (J Agric Food Chem, 2007)
